Screening results from PubChem BioAssay.
The list is not random: actives were taken first. Their share in the collection is about 4.4%.
T cruzi repl: inhibitors of intracellular T. cruzi growth, primary screen, luminescence, NIH3T3 host cells; T. cruzi beta-gal in NIH3T3, 90 h; inhibition, % (concentration not given with the values); hit rate 1.4% among 300,000;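 active = mean inhibition across valid replicates above about 55%, limit read from the data; inconclusive = mean below that limit but half or more replicates reach it; inactive = mean below it, under half of replicates reach it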;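 note: signal also drops with host cell toxicity which is not excluded here; higher percent means less beta-gal luminescence so fewer parasites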
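System – NIH/3T3 host cells with β-galactosidase reporter T. cruzi · Doses – single 50 nL compound addition per well in DMSO · Reagent – 5000 T. cruzi trypomastigotes/well · Medium – Low-serum DMEM with 2% FBS · Timing – ≥90 h infection period, 3 h prior cell attachment · Evaluation – parasite load inhibition, % · Technique – GalScreen luminescence, 60 min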
HSF1 activator: HSF-1 activators, primary screen, NIH3T3-HGL cells, MG132 stress, luminescence, single point. NIH3T3-HGL HSF-1 luciferase reporter, 8 h; 100% = twice DMSO control signal. activation, % at 9 µM. hit rate 1.7% among 300,000. AID 504408, 2011;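 active = mean replicate activation of at least 50% with a set share of replicates each reaching 50%; inconclusive = only one of those two conditions met; inactive = mean below 50% and too few replicates reaching it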
HSF1 inhib: HSF1 inhibitors in luciferase reporter cells, primary screen, cell-based, NIH3T3, luminescence. NIH3T3-HGL HSE-luciferase, MG132-induced, luminescence 8 h; hits give low values. activity change, negative = inhibition, % at 7.5 µM (by protocol). hit rate 0.77% among 300,000;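 active = more than half of replicate wells show activity change below -50%, luminescence cut by over half; inconclusive = some wells, but at most half, below -50%; inactive = no replicate well below -50%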;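 note: luciferase reports HSF-1 transcriptional activity via heat shock element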
HIF act: HIF pathway transcriptional activators, primary screen, cell-based, U2OS HRE-luciferase, luminescence; U2OS HRE-luciferase reporter; normalized: DMSO 0%, desferrioxamine 100%; activation, % at 7.5 µM (by protocol); hit rate 0.32% among 300,000;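 active = mean activation of at least 10% of the iron chelator positive control signal, with at least half of replicates also reaching 10%; inconclusive = mean and replicate majority disagree about reaching 10%; inactive = mean and most replicates under 10%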
Calb FLC: C. albicans growth inhibition with fluconazole, primary screen, CaCi-2 strain, Alamar Blue fluorescence | hit rate 0.57% among 300,000 | growth inhibition, % (test concentration not listed) | C. albicans CaCi-2 + fluconazole, 48 h;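 active = growth inhibition above about 58% in most replicates, limit read from the data, passing the limit was not always enough; inconclusive = exactly half the replicates above a set limit; inactive = most replicates below a set limit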;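 note: all wells also contain fluconazole at 8 µg/ml as a sub-toxic cotreatment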
Numbers stand for hits; . = inactive; ? = inconclusive; / = not tested or not shown.

SMILES	T cruzi repl	HSF1 activator	HSF1 inhib	HIF act	Calb FLC
Cc1ccc(/C=C2\SC(=S)N(CCC(=O)NNC(=O)c3ccncc3)C2=O)cc1	.	.	.	.	.
COc1ccc(N=c2oc3ccc(OC)cc3cc2-c2nc3ccccc3[nH]2)cc1	.	58	.	.	.
O=C(NCc1ccc2c(c1)OCO2)c1nc(S(=O)(=O)Cc2ccccc2)ncc1Cl	.	.	-88.8	.	.
COC(=O)C(C)N(C(=O)c1ccc(C(=O)c2ccccc2)cc1)c1c(C)cccc1C (stereo not given)	.	65	.	.	.
Cc1cc(OCC(=O)NCc2ccncc2)c2c(C)c(C)c(=O)oc2c1	.	.	.	.	.
O=C(Nc1nnc(S(=O)(=O)N2CCCCCC2)s1)c1ccccc1Cl	.	.	-69.9	.	.
Cc1ccc(-c2cc(C(=O)Nc3cnn(C(C)C)c3)no2)cc1	.	.	.	.	.
COc1ccc(CCN2C(=O)C3C4CC(C5C(C(=O)N/N=C\c6ccc(Cl)cc6)=NOC45)C3C2=O)cc1OC (stereo not given)	.	.	.	.	.
CCOc1ccc2nc(N3C(=O)/C(=C/c4ccccc4)NC3=S)sc2c1	.	.	.	.	92.1
O=C1c2ccccc2NC(c2ccccc2)N1/N=C/c1ccccc1 (stereo not given)	.	.	.	.	.
COc1ccccc1NC(=O)C(=O)N/N=C(\C)CC(=O)Nc1ccccn1	.	.	.	.	.
CC(C)CN(C(=O)Cn1c(Cl)nc2c1c(=O)n(C)c(=O)n2C)C1CCS(=O)(=O)C1 (stereo not given)	.	.	.	.	.
Cn1c(=O)c2c(nc(Oc3ccccc3N)n2C)n(C)c1=O	.	.	.	.	.
O=C(O)c1ccccc1C(=O)Nc1ccc(-c2csc(-c3ccccc3)n2)cc1	.	.	.	.	.
Cc1[nH]c2ccccc2c1/C=N/Nc1nc2ccccc2[nH]1	?	402.5	.	.	.
CCOC(=O)c1c(NC(=O)COC(=O)Cc2c[nH]c3ccccc23)sc(C(=O)N(C)C)c1C	.	.	.	.	.
COc1ccc(NC(=O)CN(C)C(=O)CN2C(=O)NC3(CCCC3)C2=O)cc1	.	.	.	.	.
O=C(Nc1ccc(Oc2cccnc2)cc1)c1ccccc1Cl	.	/	/	.	.
CC(=O)NC(CC(=O)NCc1ccncc1)c1ccccc1 (stereo not given)	.	.	.	.	.
Cc1ccc(C(=O)N[C@H](C(=O)OCc2cc(=O)n3c(n2)sc2ccccc23)C(C)C)cc1	.	.	.	.	.
O=C1CCCC(O)=C1C=Nc1cccc(C(F)(F)F)c1	.	?	.	714	.
COc1cc(N/N=C/c2ccccc2O)ncn1	.	65.2	.	10.1	.
CCOC(=O)C1=NN(C(=O)c2ccc(C)cc2)C(O)(c2ccc(Cl)cc2)C1 (stereo not given)	.	166	.	.	?
CN1CCN(c2cc(-c3ccccc3)nc3cc(-c4ccc(F)cc4)nn23)CC1	.	.	.	.	.
COc1ccc(-c2n[nH]c(C)c2-c2cnn(-c3ccccc3)c2)c(O)c1	.	.	.	.	95
SMILES	T cruzi repl	HSF1 activator	HSF1 inhib	HIF act	Calb FLC
O=S(=O)(Nc1ccncc1)c1cc(Cl)ccc1Cl	.	.	.	.	.
COC(=O)C1C(=O)C2=C(CC1C)NC(C)=C(C(=O)OCc1ccc(OC)cc1)C2c1ccc(C)o1 (stereo not given)	.	112	.	.	?
Cc1ccc(CCNC(=O)c2cccc(NC3=NC4CS(=O)(=O)CC4S3)c2)cc1 (stereo not given)	.	.	.	.	.
CC1Cc2ccccc2C(CCc2ccccc2)=N1 (stereo not given)	.	.	.	.	.
COc1ccc(S(=O)(=O)N2CCC(C)CC2)cc1N(C)S(=O)(=O)c1ccccc1	.	.	.	.	.
O=C(Nc1ccc(C2=NCCN2)cc1)c1ccc(C(=O)Nc2ccc(C3=NCCN3)cc2)c(Cl)c1	.	.	.	.	90
Cc1ccc(Nc2ccc([N+](=O)[O-])nc2[N+](=O)[O-])cc1	62	.	.	.	.
O=C(/C=C/c1ccccc1)c1c[nH]c2ccccc12	.	111	.	.	.
CC(=O)n1cc(C(C[N+](=O)[O-])SCCN)c2ccccc21 (stereo not given)	.	58.9	.	.	.
CCOC(=O)c1cc(C#N)c(NCc2ccccc2)nc1C	.	.	-72	.	?
CC(C)NC(=O)c1cc2nc(-c3ccco3)cc(C(F)(F)F)n2n1	.	.	.	.	.
CCOc1cc(/C=C2\CCC/C(=C\c3cc(Cl)c(O)c(OCC)c3)C2=O)cc(Cl)c1O	.	316	.	.	.
CC(C)c1ccc(-c2cc(C(=O)N3N=C(C(F)F)CC3(O)C(F)F)c3ccccc3n2)cc1 (stereo not given)	69	.	.	.	.
CCCCc1ccc(NC(=S)NCc2cccc(OC)c2)cc1	56.3	.	.	.	.
O=C1COc2ccc(C(=O)/C=C/c3ccccc3)cc2N1	?	53	.	/	.
CC(Sc1ccc(Cl)cc1)C(=O)NCc1ccc2c(c1)OCO2 (stereo not given)	.	/	/	.	97
Cc1cc(C)c(C)c(S(=O)(=O)ON2C(=O)c3ccccc3C2=O)c1C	.	52	.	.	101
COCCOC(=O)c1c(NC(=O)CN2c3ccccc3CC2C)sc(C(N)=O)c1C (stereo not given)	.	.	.	.	.
Cn1nc([N+](=O)[O-])nc1Oc1ccccc1N	63	.	.	.	.
Cc1[nH]c2ccccc2c1NC(=O)CN1CCN(C(=O)c2ccco2)CC1	.	.	.	.	.
O=C(N/N=C/c1cc2c(cc1Br)OCO2)c1c[nH]c2ccccc12	62	.	.	.	.
COc1cccc(-c2cc3nc(-c4ccccc4)cc(N4CCC5(CC4)OCCO5)n3n2)c1	55	.	.	.	.
O=C(O)Cc1cn(Cc2cccc(Cl)c2)c2ccccc12	.	.	.	.	.
Cc1nn(-c2ccccc2)c(N)c1C(c1ccccc1)c1c(C)nn(-c2ccccc2)c1N	.	78.8	.	.	.
CCC1CCCCN1Cc1nc(Cc2ccccc2Cl)no1 (stereo not given)	.	.	.	.	.
O=C(N/N=C/c1ccc(Br)s1)c1c[nH]c2ccccc12	.	56	.	.	.
CC(C)C[C@H](NC(=O)c1nc[nH]c1C(=O)N1CCNCC1)C(=O)OCc1ccccc1	.	.	.	.	.
COc1ccc(/C=N/NS(=O)(=O)c2ccc(C)cc2)cc1OC(=O)c1ccccc1	/	/	/	/	.
CC1CN(CC(=O)NCc2ccccc2)CC(C)O1 (stereo not given)	.	.	.	.	.
